In ChEMBL document CHEMBL4325910, “Design and synthesis of rosiglitazone-ferulic acid-nitric oxide donor trihybrids for improving glucose tolerance” (Eur J Med Chem, 2019):
Active and inactive are the calls of the source. The calls are words filed in the database; no cut-off is given here.

Columns and labels:
L02 = assay: Inhibition of cellular glucose output in dexamethasone-induced insulin resistant human L02 cells assessed as insulin-stimulated glucose uptake at 10 uM preincubated for 24 hrs followed by insulin stimulation measured after 24 hrs by glucose oxidase method (reference value: 4.5 +/- 0.7%); type: functional; design: scale not given: the % may be the effect or the level left
3T3-L1 = assay: Induction of insulin-stimulated 2-NBDG uptake in TNF-alpha-induced insulin resistant mouse 3T3L1 cells at 10 uM preincubated for 48 hrs followed by 2-NBDG addition measured after 30 mins in presence of insulin by fluorescence assay; type: functional, cell-based
In short: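 Day-8 differentiated 3T3-L1 adipocytes received TNF-α (4 ng/mL) daily for 4 days. They were pretreated in triplicate for 48 h (C-PTIO 20 μM where indicated), then given 100 μM 2-NBDG at 37 °C for 30 min in the dark, with or without insulin. After KRP washes, fluorescence was read at Ex/Em 485/515 nm. Three experiments, mean ± SD.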

Aquaporin-2 [1] = molecular target: T1, Aquaporin-2 (Homo sapiens, UniProt P41181); assay: Induction of membrane translocation of biotinylated human AQP2 expressed in rat IMCD cells at 100 uM after 30 mins by FITC-staining based confocal fluorescence microscopic analysis; type: cell-based; conditions: 0.5 h
T1 sequence (P41181 whole entry): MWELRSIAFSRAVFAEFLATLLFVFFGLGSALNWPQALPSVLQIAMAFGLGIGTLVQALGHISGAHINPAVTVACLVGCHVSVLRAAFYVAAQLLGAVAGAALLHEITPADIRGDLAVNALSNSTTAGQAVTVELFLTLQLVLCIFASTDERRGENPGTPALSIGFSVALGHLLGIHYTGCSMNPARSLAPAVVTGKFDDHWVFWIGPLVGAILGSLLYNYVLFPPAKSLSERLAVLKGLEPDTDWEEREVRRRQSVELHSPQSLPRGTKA
In short: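 Primary SD rat IMCD cells, day 5, were transfected with a human AQP2 plasmid (5 h, serum-free) and cultured 48 h. They were treated for 30 min, with 0.1% DMSO as vehicle and forskolin 100 μM as reference. Cells were fixed in paraformaldehyde, permeabilized with Triton X-100 and quenched with H2O2/methanol. They were stained with FITC-anti-AQP2 and imaged by confocal microscopy.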

Aquaporin-2 [2] = molecular target: T1, Aquaporin-2; assay: Induction of membrane translocation of biotinylated human AQP2 expressed in rat IMCD cells at 100 uM after 30 mins by Western blot analysis; type: cell-based; conditions: 0.5 h
In short: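 Human AQP2-transfected primary rat IMCD cells were treated for 30 min. Surface proteins were biotinylated with sulfo-NHS-LC-biotin (3 mg/mL, 60 min, 4 °C), then cells lysed in 1% NP-40 and pulled down overnight on streptavidin beads. Biotinylated and total AQP2 (30 μg/lane) were blotted with anti-AQP2 and quantified by densitometry as the biotinylated/total ratio. Three experiments, mean ± SD.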

COc1cc(/C=C/C(=O)OCCCCCO[N+](=O)[O-])ccc1OC(=O)OCN1C(=O)SC(Cc2ccc(OCCN(C)c3ccccn3)cc2)C1=O (centres undefined) was tested, and the Activity (L02) was 7.1%.

In the case of COc1cc(/C=C/C(=O)OCN2C(=O)SC(Cc3ccc(OCCN(C)c4ccccn4)cc3)C2=O)ccc1OCCCCCO[N+](=O)[O-] (centres undefined), the Activity (L02) is reported as 7.1%.

For COc1cc(/C=C/C(=O)OCCCCO[N+](=O)[O-])ccc1OC(=O)OCN1C(=O)SC(Cc2ccc(OCCN(C)c3ccccn3)cc2)C1=O (centres undefined), the Activity (3T3-L1) was “Active” and the Activity (L02) was 12.2%.

COc1cc(/C=C/C(=O)OCCCCCO[N+](=O)[O-])ccc1OC(=O)CCC(=O)OCN1C(=O)SC(Cc2ccc(OCCN(C)c3ccccn3)cc2)C1=O (centres undefined) showed an Activity (L02) of 10.1%.

In the case of COC(=O)/C=C/c1ccc(O)c(OC)c1, the Activity (3T3-L1) is reported as “Active”.

With COc1cc(/C=C/C(=O)OCN2C(=O)SC(Cc3ccc(OCCN(C)c4ccccn4)cc3)C2=O)ccc1OCCCCO[N+](=O)[O-] (centres undefined) the Activity (3T3-L1) was “inactive” and the Activity (L02) was 11.1%.

In the case of COC(=O)/C=C/c1ccc(OC(=O)OCN2C(=O)SC(Cc3ccc(OCCN(C)c4ccccn4)cc3)C2=O)c(OC)c1 (centres undefined), the Activity (3T3-L1) is reported as “Active”.

COc1cc(/C=C/C(=O)OCCCO[N+](=O)[O-])ccc1OC(=O)CCC(=O)OCN1C(=O)SC(Cc2ccc(OCCN(C)c3ccccn3)cc2)C1=O (centres undefined) was tested, and the Activity (L02) was 10%.

COc1cc(/C=C/C(=O)OCN2C(=O)SC(Cc3ccc(OCCN(C)c4ccccn4)cc3)C2=O)ccc1OCCCCCCO[N+](=O)[O-] (centres undefined) showed an Activity (L02) of 8.5%.

Molecule COc1cc(/C=C/C(=O)OCCCCO[N+](=O)[O-])ccc1OC(=O)CCC(=O)OCN1C(=O)SC(Cc2ccc(OCCN(C)c3ccccn3)cc2)C1=O (centres undefined) has an Activity (L02) of 7.8%.

Work on COc1cc(/C=C/C(=O)OCCCCCCO[N+](=O)[O-])ccc1OC(=O)CCC(=O)OCN1C(=O)SC(Cc2ccc(OCCN(C)c3ccccn3)cc2)C1=O (centres undefined) yielded an Activity (L02) of 6.8%.

In the case of COc1cc(/C=C/C(=O)OCN2C(=O)SC(Cc3ccc(OCCN(C)c4ccccn4)cc3)C2=O)ccc1OCCCO[N+](=O)[O-] (centres undefined), the Activity (3T3-L1) is reported as “inactive” and the Activity (L02) is reported as 11.5%.

Molecule COc1cc(/C=C/C(=O)OCCCCCCO[N+](=O)[O-])ccc1OC(=O)OCN1C(=O)SC(Cc2ccc(OCCN(C)c3ccccn3)cc2)C1=O (centres undefined) has an Activity (L02) of 8%.

C=C[C@@]1(C)CC(=O)[C@]2(O)[C@@]3(C)[C@@H](O)CCC(C)(C)[C@@H]3[C@H](O)[C@H](OC(C)=O)[C@@]2(C)O1 [COLFORSIN] was tested, and the Activity (Aquaporin-2 [1]) was “Active” and the Activity (Aquaporin-2 [2]) was “Active”.

Work on COc1cc(/C=C/C(=O)OCCCO[N+](=O)[O-])ccc1OC(=O)OCN1C(=O)SC(Cc2ccc(OCCN(C)c3ccccn3)cc2)C1=O (centres undefined) yielded an Activity (L02) of 9.6%.
